Laboratory results taken from ChEMBL document CHEMBL5712896, “Targeting EHMT2 reverses EGFR-TKI resistance in NSCLC by epigenetically regulating the PTEN/AKT signaling pathway” (2018).
Calls of active or inactive are those of the source. No cut-off for these calls is given here.

Columns and labels:
[1] = tested on: PC-9/ER; assay: Induction of apoptosis in human PC-9/ER cells assessed as viable cells at 10 uM for 48 hrs by annexin V/PI staining based flow cytometric analysis (reference value: 94.2%); format: functional; conditions: read-out: Activity
[2] = tested on: HCC827ER; assay: Induction of apoptosis in human HCC827ER cells assessed as early apoptotic cells at 10 uM for 48 hrs by annexin V/PI staining based flow cytometric analysis (reference value: 1.8%); format: functional
[3] = tested on: PC-9/ER; assay: Antiproliferative activity against human PC-9/ER cells assessed as inhibition of cell growth upto 10 uM incubated for 48 hrs by MTT assay; format: functional, cell-based
How it was run: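 PC9/ER cells (made resistant by 3 months in Erlotinib, 0.5–2 μM, RPMI-1640 with 10% FBS) seeded at 8 × 10^4 cells/ml, left overnight, then exposed to 5 or 10 μM inhibitor (DMSO control) for 48 h. MTT (2.5 mg/ml stock) was added for 4 h at 37 °C, formazan dissolved in DMSO, OD read at 570 nm.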

[4] = tested on: HCC827ER; assay: Induction of apoptosis in human HCC827ER cells assessed as late apoptotic cells at 10 uM for 48 hrs by annexin V/PI staining based flow cytometric analysis (reference value: 3.5%); format: functional
[5] = tested on: PC-9/ER; assay: Induction of apoptosis in human PC-9/ER cells assessed as early apoptotic cells at 10 uM for 48 hrs by annexin V/PI staining based flow cytometric analysis (reference value: 1.9%); format: functional
[6] = tested on: PC-9/ER; assay: Induction of apoptosis in human PC-9/ER cells assessed as necrotic cells at 10 uM for 48 hrs by annexin V/PI staining based flow cytometric analysis (reference value: 0.1%); format: functional
[7] = tested on: PC-9/ER; assay: Induction of apoptosis in human PC-9/ER cells assessed as late apoptotic cells at 10 uM for 48 hrs by annexin V/PI staining based flow cytometric analysis (reference value: 3.8%); format: functional
[8] = tested on: HCC827ER; assay: Induction of apoptosis in human HCC827ER cells assessed as necrotic cells at 10 uM for 48 hrs by annexin V/PI staining based flow cytometric analysis (reference value: 0.3%); format: functional
[9] = tested on: HCC827ER; assay: Induction of apoptosis in human HCC827ER cells assessed as viable cells at 10 uM for 48 hrs by annexin V/PI staining based flow cytometric analysis (reference value: 94.4%); format: functional; conditions: read-out: Activity
[10] = tested on: PC-9/ER; assay: Induction of apoptosis in human PC-9/ER cells assessed as increased cleaved-PARP expression at 10 uM measured by Western blot analysis; format: functional, cell-based
How it was run: (§1)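 Resistant PC9/ER and HCC827/ER cells treated with 10 μM epigenetic inhibitor (DMSO control). Cleaved PARP detected by western blot on 10–15% SDS-PAGE with ECL, normalized to β-actin.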

[11] = tested on: HCC827ER; assay: Induction of apoptosis in human HCC827ER cells assessed as increased cleaved-PARP expression at 10 uM measured by Western blot analysis; format: functional, cell-based; how it was run: as §1
[12] = tested on: Mus musculus; assay: In vivo inhibition of AKT phosphorylation in human PC-9/ER cells xenografted SCID mouse assessed as increase in PTEN expression at 2.5 mg/kg, ip bid for 3 weeks; format: functional, organism-based
How it was run: (§2)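 Tumors were excised after 3 weeks from PC9/ER xenografts in SCID mice dosed with UNC0642 (2.5 mg/kg bid i.p.) with or without Erlotinib (12.5 mg/kg/day i.p.), saline as control. Tissue lysates were run on western blot for H3K9Me2, PTEN, p-AKT and AKT, normalized to β-actin or Histone3.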

[13] = tested on: Mus musculus; assay: In vivo inhibition of AKT phosphorylation in human PC-9/ER cells xenografted SCID mouse assessed as reduction of H3K9Me2 expression at 2.5 mg/kg, ip bid for 3 weeks; format: functional, organism-based; how it was run: as §2
[14] = tested on: PC-9/ER; assay: Antitumor activity against human PC-9/ER cells xenografted in SCID mouse assessed as inhibition of tumor growth at 2.5 mg/kg, ip bid for 3 weeks; format: functional, organism-based
How it was run: (§3)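 Male SCID mice, 7–8 weeks old, injected s.c. in the right flank with 5 × 10^6 PC9/ER cells in PBS. At an average tumor volume of 50 mm3, randomized into groups of n = 6: saline, UNC0642 2.5 mg/kg bid i.p., Erlotinib 12.5 mg/kg/day i.p., or both. Tumor volume tracked and body weight recorded; tumors weighed after sacrifice at 3 weeks.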

[15] = tested on: PC-9/ER; assay: Antitumor activity against human PC-9/ER cells xenografted in SCID mouse assessed as reduction of tumor weight at 2.5 mg/kg, ip bid for 3 weeks in presence of erlotinib relative to control; format: functional; design: scale not given: the % may be the effect or the level left; how it was run: as §3
[16] = tested on: PC-9/ER; assay: Antitumor activity against human PC-9/ER cells xenografted in SCID mouse assessed as reduction of tumor weight at 2.5 mg/kg, ip bid for 3 weeks relative to control; format: functional; design: scale not given: the % may be the effect or the level left; how it was run: as §3
[17] = Upregulation of PTEN mRNA expression level in human PC-9/ER cells assessed as increase in fold change at 10 uM by Western blot analysis; format: functional; conditions: in the assay text read “real-time RT-PCR” for “Western blot analysis”
How it was run: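 PC9/ER cells were treated with 10 μM UNC0638 or transfected with 20 nM EHMT2 siRNA, with DMSO or scramble siRNA as controls. Total RNA was extracted, reverse transcribed, and PTEN mRNA measured by SYBR Green real-time RT-PCR, normalized to GAPDH and expressed as fold change versus control. PTEN protein was checked separately by western blot against β-actin.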

Row | Structure (SMILES) | viability at 10 µM [1] | Activity [2] | Activity [3] | Activity [4] | Activity [5] | Activity [6] | Activity [7] | Activity [8] | viability at 10 µM [9] | Activity [10] | Activity [11] | other results
1 | O=C(/C=C/c1cccc(S(=O)(=O)Nc2ccccc2)c1)NO [BELINOSTAT] | 75.8% | 9.4% | Active | 7% | 12.8% | 0.9% | 10.5% | 1.3% | 82.3% | – | – | –
2 | Cc1cn(CCN2CCN(c3ccccc3-c3cc(C#N)cc(C(=O)NCCCN4CCCC4)c3)CC2)c2ccccc12 | – | – | – | – | – | – | – | – | – | inactive | inactive | –
3 | O=C(O)CCNc1cc(N2CCc3ccccc3CC2)nc(-c2ccccn2)n1 | – | – | – | – | – | – | – | – | – | inactive | inactive | –
4 | COc1cc2c(NC3CCN(C(C)C)CC3)nc(N3CCC(F)(F)CC3)nc2cc1OCCCN1CCCC1 | – | – | – | – | – | – | – | – | – | – | – | inhibition [12]: Active; inhibition [13]: Active; Activity [14]: Active; Activity [15]: 68.2%; Activity [16]: 37.2%
5 | COc1cc2nc(N3CCCC3)nc(NCCCCCN3CCCC3)c2cc1OC | – | – | – | – | – | – | – | – | – | inactive | inactive | –
6 | Cc1sc2c(c1C)C(c1ccc(Cl)cc1)=N[C@@H](CC(=O)OC(C)(C)C)c1nnc(C)n1-2 | 89.8% | 26.4% | Active | 10% | 4.8% | 0.2% | 5.2% | 0.2% | 63.4% | – | – | –
7 | CC[C@H](C)n1cc(C)c2c(C(=O)NCc3c(C)cc(C)[nH]c3=O)cc(-c3ccc(N4CCNCC4)nc3)cc21 | – | – | Active | – | – | – | – | – | – | Active | Active | –
8 | Nc1ncn([C@@H]2O[C@H](CO)[C@@H](O)[C@H]2O)c(=O)n1 | – | – | Active | – | – | – | – | – | – | Active | Active | –
9 | CC(C)N(C[C@H]1O[C@@H](n2cnc3c(N)ncnc32)[C@H](O)[C@@H]1O)[C@H]1C[C@@H](CCc2nc3cc(C(C)(C)C)ccc3[nH]2)C1 | – | – | – | – | – | – | – | – | – | inactive | inactive | –
10 | COc1cc2c(NC3CCN(C(C)C)CC3)nc(C3CCCCC3)nc2cc1OCCCN1CCCC1 | 38.5% | 43.1% | Active | 15% | 40.8% | 0.2% | 20.5% | 0% | 41.9% | Active | Active | fold change (FC) [17]: 2.5
